For experiment [1], the system named is Felis catus. The experiment can be described thus: Inhibition of positive chronotropic response induced by stimulation of cardioaccelerator nerve of cat at 1 mg/kg (iv); Inactive. Format: functional, organism-based. On the set-up: dose 1 mg/kg. Put shortly: (§1)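 Cats of either sex, 4–6 kg, were anesthetized with intraperitoneal pentobarbital sodium (30 mg/kg) and pretreated with atropine sulfate (200 μg/kg) and hexamethonium bromide (10 mg/kg). They were intubated and ventilated, with the chest opened. Bipolar platinum electrodes were placed on the right postganglionic cardioaccelerator nerves, stimulated at 2 Hz for 30 s, 2-ms pulses, supramaximal 20–25 V. Heart rate was recorded. Compounds were given iv up to 1 mg/kg.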

Experiment [2] has as its system Felis catus. Put plainly: Inhibition of positive chronotropic response induced by stimulation of cardioaccelerator nerve of cat at 1 mg/kg (iv). Format: functional. Put shortly: as §1
The test system of experiment [3] is Felis catus. Put plainly: Active dose range of hypotensive effect in cat; range is 0.008-0.032 uM/kg. In kind it is functional.
Experiment [4] relates to Felis catus. The experiment can be described thus: Ability to lower arterial blood pressure in cat at 1.7 umol/kg. Format: functional, Artery. In outline: (§2)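 Cats of either sex, 4–6 kg, anesthetized with intraperitoneal pentobarbital sodium (30 mg/kg), intubated and ventilated by respirator. Arterial blood pressure and heart rate were monitored. Test doses ranged from 0.5 to 1.0 mg/kg.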

In experiment [5] the test system is Felis catus. The experiment can be described thus: Ability to lower arterial blood pressure in cat at 3.4 umol/kg. Format: functional, Artery. In outline: as §2

Each structure is given as a SMILES string. Calls of active or inactive are those of the source. The calls are words filed in the database; no cut-off is given here.

Regarding `CNCC1CCCc2cc(O)c(O)cc21` (stereo unspecified), the outcome in the experiment on Felis catus [1] was inactive.
The same measure, in the same setting: in the case of `CC(C)N(C)CC1CCCc2cc(O)c(O)cc21` (stereo unspecified) it was “inactive”; in that of `CC(C)NCC1CCCc2cc(O)c(O)cc21` (stereo unspecified), “inactive”.
With `CN1CCc2cccc3c2[C@H]1Cc1ccc(O)c(O)c1-3` [APOMORPHINE], the ED50 in the experiment with Felis catus [2] was found to be 0.022 µmol/kg. The Dose range in the experiment on Felis catus [3] is 0.032 µM/kg.
As for `CCN(CC)CC1CCCc2cc(O)c(O)cc21` (stereo unspecified), the result with Felis catus [1] was inactive.
Consider `CCCNCC1CCCc2cc(O)c(O)cc21` (stereo unspecified), for which, in the experiment with Felis catus [1], the outcome was inactive.
Regarding `Br.CN(C)CC1CCCc2cc(O)c(O)cc21` (stereo unspecified), the values for the BP with Felis catus [4] and in the experiment with Felis catus [5] were 31.5 mmHg and 34.5 mmHg, respectively. The result in the experiment on Felis catus [1] was inactive.
As for `CCNCC1CCCc2cc(O)c(O)cc21` (stereo unspecified), the result with Felis catus [1] was inactive.

The values above are taken from ChEMBL document CHEMBL1122228, “1-(Aminomethyl)-6,7-dihydroxytetralin derivatives: synthesis and assessment of dopamine-like effects” (1983).
